A selection: hits, their analogues and other compounds. The true share with any hit is near 0.72%.
hIAP act = human IAP activation; P09923; purified human IAP, CDP-Star luminescence, 30 min; active compounds read high; 1 = vehicle-only enzyme, 0 = enzyme-free background; activation factor at 10 µM; 0.16% of 330,000 active;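 active means activation factor of the enzyme at least 2-fold when tested at 20 µM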
Target sequence (P09923 whole entry, looked up): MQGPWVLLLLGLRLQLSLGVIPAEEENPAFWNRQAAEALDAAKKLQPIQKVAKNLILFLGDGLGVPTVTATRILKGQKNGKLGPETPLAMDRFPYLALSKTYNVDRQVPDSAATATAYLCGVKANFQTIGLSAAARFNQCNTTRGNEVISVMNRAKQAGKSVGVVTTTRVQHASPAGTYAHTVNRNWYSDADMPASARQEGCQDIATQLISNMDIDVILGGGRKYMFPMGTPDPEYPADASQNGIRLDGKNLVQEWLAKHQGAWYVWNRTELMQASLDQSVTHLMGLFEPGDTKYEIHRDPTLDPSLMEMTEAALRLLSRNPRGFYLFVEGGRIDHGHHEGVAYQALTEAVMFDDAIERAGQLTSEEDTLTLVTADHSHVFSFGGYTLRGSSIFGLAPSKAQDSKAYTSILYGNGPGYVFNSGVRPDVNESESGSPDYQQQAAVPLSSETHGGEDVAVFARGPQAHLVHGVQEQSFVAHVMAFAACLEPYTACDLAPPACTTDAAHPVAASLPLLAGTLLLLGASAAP
bIAP inh = blocks bovine intestinal alkaline phosphatase activity; purified bovine IAP, CDP-star luminescence, 30 min; inhibition, % at 20 µM; 190,000 tested, under 10 active;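 active means over 50% inhibition of intestinal alkaline phosphatase at 20 µM in the single-dose screen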
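Assay system: bovine IAP enzyme; medium: DEA buffer 100 mM, pH 9.8, with MgCl2 1.0 mM, ZnCl2 0.02 mM; doses: 20 µM single dose; incubation: enzyme reaction for 30 min at room temperature; detection: CDP-star luminescence signal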
hIAP block = human IAP inhibition; P09923; purified IAP, CDP-Star luminescence, 30 min; inhibition, % at 10 µM; 0.12% of 330,000 active;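 active means inhibition reaching a set limit with compound at 10 µM in the primary screen, cut at about 35% in these data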
mIAP act = increases mouse intestinal alkaline phosphatase activity. muIAP, CDP-Star luminescence, 30 min; active compounds read high; 1 = vehicle-only enzyme signal, 0 = enzyme-free wells. activation factor at 10 µM. 0.24% of 330,000 active;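 active means activation factor of at least 2 at 20 µM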
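Assay system: mouse IAP enzyme; Reagent: CDP-Star chemiluminescent phosphatase substrate; Compound: DMSO-dissolved test compounds; Incubation: 30 min, room temperature; Technique: luminescence from enzymatic CDP-Star hydrolysis; Controls: DMSO-only wells and no-enzyme negative control.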
mIAP inh = mouse IAP inhibition. purified mouse IAP, CDP-Star luminescence, 30 min. inhibition, % at 10 µM. 0.2% of 330,000 active. AID 2806;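 active means inhibition of at least 40% at 10 µM in the primary screen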
bIAP act = increases bovine intestinal alkaline phosphatase activity. purified bovine IAP, CDP-star luminescence, 30 min; active compounds read high; fold of DMSO-control signal, blank-subtracted. AID 1016. activation factor at 20 µM. 0.17% of 200,000 active;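 active means activation factor of 2 or more at 20 µM, a signal rise over negative controls twice the positive control's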
Numbers stand for hits; n = inactive; x = no result given.

SMILES	hIAP act	bIAP inh	hIAP block	mIAP act	mIAP inh	bIAP act
Cc1cccc2cc(/C=N/NC(=O)c3ccccc3O)c(Cl)nc12	n	n	n	n	n	n
O=[N+]([O-])c1cc(Cl)cc(/C=N/n2cnnc2)c1O	n	n	n	n	n	n
COc1cc(CNCCc2c[nH]c3ccccc23)ccc1OCc1ccc(F)cc1	n	n	n	n	n	2.9
COc1cccc(NC(=O)Nc2ccc3c(c2)N(C)C(=O)CS3)c1	n	n	n	2.7	n	n
COc1ccccc1NC(=O)CN1C(=O)NC2(CCCc3ccccc32)C1=O (stereo not given)	n	x	n	n	n	x
Cc1ccc(C(C)C)c(OCCNC(=S)Nc2cccc3ccccc23)c1	n	n	n	2.3	n	n
COc1ccc(C2=NO[C@@H]3[C@@H]4C[C@@H]([C@H]5C(=O)N(C)C(=O)[C@@H]45)[C@H]23)cc1	n	n	n	n	n	n
CC1CCN(C(C(=O)Nc2ccc3c(c2)OCO3)c2ccccc2)CC1 (stereo not given)	n	n	n	n	n	2.7
CC(=Nc1ccc(O)cc1)c1sc2ccccc2c1O	n	n	n	n	n	n
O=C(Oc1cc(=O)oc2ccccc12)c1cccnc1Cl	n	n	n	n	n	2.4
Cc1cc([N+](=O)[O-])cc(/C=N\NC(=O)C2COc3ccccc3O2)c1O (stereo not given)	n	x	n	n	41.5	x
Cc1cccc(C(=O)Nc2cc(S(=O)(=O)N3CCOCC3)ccc2N2CCCCC2)c1	n	x	n	n	n	x
Cc1cccc(NC(=O)C2C(c3ccccc3)C2(Cl)Cl)c1 (stereo not given)	n	n	n	2.5	n	n
CC(C)(C)c1ccc(OCC(=O)Nc2ccc(-c3nc4cccnc4o3)cc2)cc1	n	n	n	n	n	2
CCC(NC(=O)Nc1cc(OC)c(OC)c(OC)c1)(C(F)(F)F)C(F)(F)F	n	n	n	2.1	n	n
COc1ccccc1NC(=O)CC(NCc1ccccc1)C(=O)O (stereo not given)	n	n	n	n	n	2.3
O=C(NC1CC1)c1nc(Cn2cc([N+](=O)[O-])cn2)no1	n	x	n	n	n	x
O=C(Nc1ccc(Cl)c(Cl)c1)Nc1cc(C(=O)NC2CC2)ccc1Cl	n	n	n	2.16	n	n
CSc1cccc(NC(=O)C2CCCN(S(=O)(=O)c3ccc(F)cc3)C2)c1 (stereo not given)	n	n	n	n	n	n
Cc1cc(C)c(NC(=O)c2ccc(CN3CCc4ccccc4C3)cc2)c(C)c1	n	n	n	n	n	2.1
Cc1cc(NC(=O)CSc2nc(C)c(C)c(=O)[nH]2)no1	n	x	n	n	n	x
Cc1ccc(C2=NN(C3=NN=C(N)Cc4ncnn43)C(O)(C(F)(F)F)C2)cc1 (stereo not given)	n	n	n	n	n	n
COC(=O)c1cn(C(=O)c2cc(Cl)ccc2Cl)c2ccccc12	n	x	n	n	n	x
COc1ccc(C(=O)/C(=C/c2cccs2)c2nc3ccccc3o2)cc1	n	n	n	n	46	n
CCOC(=O)CCNC(=O)N1CCCC(N(C)CCc2ccccc2)C1 (stereo not given)	n	x	n	n	n	x
SMILES	hIAP act	bIAP inh	hIAP block	mIAP act	mIAP inh	bIAP act
COc1ccc(C)cc1S(=O)(=O)n1nc(C)cc1C	n	n	n	n	n	n
COc1cccc(NC(=S)NC2CC3CCCC(C2)N3CC(C)C)c1 (stereo not given)	n	n	n	2.8	n	n
CS(=O)(=O)N1CCC(C(=O)Nc2cccc(Cl)c2Cl)CC1	n	x	n	n	n	x
CCOC(=O)c1ccc(NC(=O)NC2CCN(CC(=O)NCc3ccc4c(c3)OCO4)CC2)cc1	n	n	n	2.27	n	n
CC(=O)NNC(=S)Nc1cc(S(=O)(=O)N(C)C)ccc1C	n	n	n	n	n	n
COc1ccc(OC)c(N(CC(=O)N2CCN(c3cc(Cl)ccc3C)CC2)S(C)(=O)=O)c1	n	n	n	n	n	n
CC(Cc1cccs1)NC(=O)Nc1ccc(Cl)c(Cl)c1 (stereo not given)	n	x	n	4.01	n	n
O=C(Nc1cccc(S(=O)(=O)NC2=NCCC2)c1)c1cc(Cl)ccc1[N+](=O)[O-]	n	x	n	n	n	x

Bioassay records as filed in PubChem BioAssay.
